Results on 21 molecules are retold here after ChEMBL document CHEMBL2390955, “Synthesis of novel strobilurin-pyrimidine derivatives and their antiproliferative activity against human cancer cell lines” (Bioorg Med Chem Lett, 2013).

In general, IC50 refers to the midpoint of a concentration-inhibition curve.

The test system of assay [1] is HL-60. As to the kind of experiment: Cytotoxicity against human HL60 cells assessed as growth inhibition by MTT assay. The assay is classed as functional, cell-based. The essentials:
(§1)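 Growth inhibition of EC9706, HL60, MCF-7 or SMMC7721 human cancer cells measured by MTT assay, with the IC50 reported as the potency value.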
(In general: Formazan colour is commonly taken as a measure of viable cells.)

In assay [2] the test system is A549. As to the kind of experiment: Cytotoxicity against human A549 cells assessed as growth inhibition by SRB assay. The format is functional, cell-based. Summed up: (§2)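 A549 growth inhibition measured by sulforhodamine B (SRB) staining, with the IC50 reported as the potency value.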
For orientation: Sulforhodamine B stains cellular protein and so reports cell mass.

In assay [3] the test system is MCF7. The experiment in a line: Cytotoxicity against human MCF7 cells assessed as growth inhibition by MTT assay. The assay is classed as functional, cell-based. Summed up:
as §1

Assay [4] can be described thus: Cytotoxicity against human EC9706 cells assessed as growth inhibition by MTT assay. The assay is classed as functional, cell-based. Summed up: as §1
Assay [5] concerns SMMC-7721. The experiment in a line: Cytotoxicity against human SMMC7721 cells assessed as growth inhibition by MTT assay. The format is functional, cell-based. The essentials:
as §1

The test system of assay [6] is HL-60. As to the kind of experiment: Ratio of doxorubicin IC50 to compound IC50 for human HL60 cells. The format is functional.
Assay [7] relates to A549. As to the kind of experiment: Cytotoxicity against human A549 cells assessed as growth inhibition. The format is functional, cell-based. The essentials:
as §2

The test system of assay [8] is HL-60. As to the kind of experiment: Cytotoxicity against human HL60 cells assessed as growth inhibition. The format is functional, cell-based. The essentials: as §1

On to `CO/C=C(/C(=O)OC)c1ccccc1COc1cc(C(F)(F)F)nc(Nc2ccc(Cl)cc2)n1`, for which the values for the IC50 in assay [1] and in assay [2] were 19 µM and 1.3 µM, respectively.

As to `CO/C=C(/C(=O)OC)c1ccccc1COc1cc(C(F)(F)F)nc(Nc2ccc(Cl)cc2F)n1`, the IC50 in assay [1] stood at 2.7 µM; in assay [2] it was 1.3 µM.

For the molecule `CO/C=C(/C(=O)OC)c1ccccc1COc1cc(C(F)(F)F)nc(Nc2ccc(F)cc2F)n1`, the IC50 in assay [1] turned out to be 4.8 µM; in assay [2] it was 1 µM.

Regarding `CO/C=C(/C(=O)OC)c1ccccc1COc1cc(C(F)(F)F)nc(Nc2c(F)cccc2F)n1`, the 50% inhibitory concentration (IC50) turned out to be 12.1 µM in assay [1] and 41.4 µM in assay [2].

On to `CO/C=C(/C(=O)OC)c1ccccc1COc1cc(C(F)(F)F)nc(Nc2ccc(F)c(F)c2F)n1`, for which the values for the IC50 in assay [1] and in assay [2] were 13.6 µM and 1 µM, respectively.

For `CNc1nc(OCc2ccccc2/C(=C\OC)C(=O)OC)cc(C(F)(F)F)n1`, the IC50 in assay [1] amounted to 76.7 µM; in assay [2], 93.7 µM.

With `CCNc1nc(OCc2ccccc2/C(=C\OC)C(=O)OC)cc(C(F)(F)F)n1`, the IC50 was 0.3 µM in assay [1] and 3.2 µM in assay [2].

On to `CO/C=C(/C(=O)OC)c1ccccc1COc1cc(C(F)(F)F)nc(N(C)C)n1`, for which the IC50 in assay [1] turned out to be 11.1 µM; in assay [2] it was 6 µM.

Turning to `CCN(CC)c1nc(OCc2ccccc2/C(=C\OC)C(=O)OC)cc(C(F)(F)F)n1`, the IC50 in assay [1] stood at 15 µM; in assay [2] it was 17.9 µM.

On to `CO/C=C(/C(=O)OC)c1ccccc1COc1cc(C(F)(F)F)nc(NC(C)C)n1`, for which the results for the IC50 in assay [1] and in assay [2] were 3.4 µM and 9.8 µM, respectively.

Consider `CO/C=C(/C(=O)OC)c1ccccc1COc1cc(C(F)(F)F)nc(NC2CC2)n1`, for which the half-inhibitory concentration (IC50) in assay [1] was determined as 6.5 µM; in assay [2], 10 µM.

Take `CO/C=C(/C(=O)OC)c1ccccc1COc1cc(C(F)(F)F)nc(N2CCCCC2)n1`: the IC50 amounted to 51.6 µM in assay [1] and 4.9 µM in assay [2].

In the case of `CO/C=C(/C(=O)OC)c1ccccc1COc1nc(Nc2ccccc2)nc(C(F)(F)F)c1C`, the IC50 turned out to be 0.7 µM in assay [1] and 7.4 µM in assay [2].

Turning to `CO/C=C(/C(=O)OC)c1ccccc1COc1nc(Nc2ccc(Cl)cc2)nc(C(F)(F)F)c1C`, the IC50 in assay [1] was 0.7 µM; in assay [2] it was 5.5 µM.

With `CO/C=C(/C(=O)OC)c1ccccc1COc1nc(Nc2ccc(Cl)cc2Cl)nc(C(F)(F)F)c1C`, the IC50 in assay [1] was found to be 2.9 µM; in assay [3], 14.2 µM; in assay [4], 0.44 µM; in assay [5], 4.6 µM; in assay [2], 0.4 µM.

Consider `CO/C=C(/C(=O)OC)c1ccccc1COc1nc(Nc2ccc(F)cc2F)nc(C(F)(F)F)c1C`, for which the figures for the IC50 in assay [1] and in assay [2] were 0.0034 µM and 3.1 µM, respectively. Moreover, the “Ratio IC50” value in assay [6] is given as 24.

As to `CO/C=C(/C(=O)OC)c1ccccc1COc1nc(Nc2ccc(F)c(F)c2F)nc(C(F)(F)F)c1C`, the IC50 is 0.8 µM in assay [1] and 5 µM in assay [2].

Turning to `CO/C=C(/C(=O)OC)c1ccccc1COc1cc(C(F)(F)F)nc(OC(C)C)n1`, the IC50 in assay [1] worked out at 6.9 µM; in assay [2] it was 9.8 µM.

As for `CO/C=C(/C(=O)OC)c1ccccc1COc1cc(C(F)(F)F)nc(Nc2ccccc2)n1`, the IC50 in assay [1] was found to be 3.3 µM; in assay [7], 3 µM; in assay [8], 3.3 µM; in assay [2] it was 3 µM.

Turning to `COc1cccc2c1C(=O)c1c(O)c3c(c(O)c1C2=O)C[C@@](O)(C(=O)CO)C[C@@H]3O[C@H]1C[C@H](N)[C@H](O)[C@H](C)O1` [DOXORUBICIN], the IC50 in assay [1] turned out to be 0.082 µM; in assay [2], 0.5 µM.

On to `CO/C=C(/C(=O)OC)c1ccccc1COc1cc(C(F)(F)F)nc(Nc2ccc(Cl)cc2Cl)n1` [SYP-11277], for which the IC50 in assay [1] and in assay [2] was above 100 µM in each case.
